# Measured values published in ChEMBL document CHEMBL1138050, “Furan-2-ylmethylene thiazolidinediones as novel, potent, and selective inhibitors of phosphoinositide 3-kinase gamma” (J Med Chem, 2006).
# How the values were obtained:
# [1] = target: Tyrosine-protein kinase Fyn (Homo sapiens) (UniProt P06241); experiment: Residual activity at human FYN at 10 uM in presence of 10 uM ATP relative to control
# In short: (§1)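 Panel of Ser/Thr and Tyr protein kinases, each tested with 10 µM compound in the presence of 10 µM ATP; activity expressed relative to control.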
# Mus musculus = experiment: Reduction of neutrophil recruitment in mouse at 10 mg/kg, po; assay type: functional; set-up: scale not given: the % may be the effect or the level left
# In short: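 Thioglycollate-induced peritonitis in mice. Compound given orally at 10 mg/kg; peritoneal neutrophil recruitment measured 4 h after thioglycollate injection, reported as percent reduction.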
# [2] = target: Protein kinase C iota type (Homo sapiens) (UniProt P41743); experiment: Residual activity at human PKCiota at 10 uM in presence of 10 uM ATP relative to control
# In short: (§2)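 Single-concentration counter-screen across a panel of 80 Ser/Thr and Tyr protein kinases. Compound was tested at 10 µM with ATP at 10 µM. Activity remaining in each kinase is expressed relative to control.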
# [3] = target: Ribosomal protein S6 kinase alpha-1 (Homo sapiens) (UniProt Q15418); experiment: Residual activity at human Rsk1 at 10 uM in presence of 10 uM ATP relative to control; in short: as §2
# [4] = target: Phosphatidylinositol 4,5-bisphosphate 3-kinase catalytic subunit alpha isoform (Homo sapiens, UniProt P42336); experiment: Inhibition of human PI3Kalpha
# [5] = target: Mitogen-activated protein kinase 13 (Homo sapiens) (UniProt O15264); experiment: Residual activity at human SAPK4 at 10 uM in presence of 10 uM ATP relative to control; in short: as §2
# [6] = target: Protein kinase C delta type (Homo sapiens) (UniProt Q05655); experiment: Residual activity at human PKCdelta at 10 uM in presence of 10 uM ATP relative to control; in short: as §2
# [7] = target: Tyrosine-protein kinase Lyn (Homo sapiens) (UniProt P07948); experiment: Residual activity at human Lyn at 10 uM in presence of 10 uM ATP relative to control; in short: as §2
# [8] = target: Serine/threonine-protein kinase D2 (Homo sapiens) (UniProt Q9BZL6); experiment: Residual activity at human PKD2 at 10 uM in presence of 10 uM ATP relative to control; in short: as §2
# [9] = target: Insulin receptor (Homo sapiens) (UniProt P06213); experiment: Residual activity at human IR at 10 uM in presence of 10 uM ATP relative to control; in short: as §1
# [10] = target: Glycogen synthase kinase-3 beta (Homo sapiens) (UniProt P49841); experiment: Residual activity at human GSK3-beta at 10 uM in presence of 10 uM ATP relative to control; in short: as §1
# [11] = Cmax in rat at 10 mg/kg, po; assay type: ADME, organism-based; set-up: dose 10 mg/kg, route oral; details: in vivo
# In short: (§3)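 Rats given a single 10 mg/kg dose, intravenously or orally. The compound was given as its potassium salt, prepared with KOH in THF/water, for the in vivo work.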
# [12] = target: RAC-alpha serine/threonine-protein kinase (Homo sapiens) (UniProt P31749); experiment: Residual activity at human PKBalpha at 10 uM in presence of 10 uM ATP relative to control; in short: as §2
# [13] = target: Cyclin-dependent kinase 1/cyclin B1 (Homo sapiens) (UniProt P06493+P14635); experiment: Residual activity at human CDK1/CyclinB at 10 uM in presence of 10 uM ATP relative to control; assay type: protein-complex assay; in short: as §1
# [14] = target: BDNF/NT-3 growth factors receptor (Homo sapiens) (UniProt Q16620); experiment: Residual activity at human TrkB at 10 uM in presence of 10 uM ATP relative to control; in short: as §2
# [15] = target: Tyrosine-protein kinase SYK (Homo sapiens) (UniProt P43405); experiment: Residual activity at human Syk at 10 uM in presence of 10 uM ATP relative to control; in short: as §2
# THP-1 = experiment: Inhibition of MCP1-induced chemotaxis of THP1 cells; assay type: functional, cell-based; details: Homo sapiens
# [16] = Metabolism in human microsome after 1 hr; assay type: ADME; details: microsomes, read-out: Activity
# [17] = target: RAC-beta serine/threonine-protein kinase (Homo sapiens) (UniProt P31751); experiment: Residual activity at human PKBbeta at 10 uM in presence of 10 uM ATP relative to control; in short: as §2
# Rattus norvegicus = experiment: Half life in rat at 10 mg/kg, iv; assay type: ADME, organism-based; set-up: dose 10 mg/kg, route intravenous; details: in vivo; in short: as §3
# [18] = target: Cyclin-dependent kinase 5/CDK5 activator 1 (Homo sapiens) (UniProt Q00535+Q15078); experiment: Residual activity at human CDK5/p35 at 10 uM in presence of 10 uM ATP relative to control; assay type: protein-complex assay; in short: as §1
# [19] = target: Dual specificity mitogen-activated protein kinase kinase 1 (Homo sapiens) (UniProt Q02750); experiment: Residual activity at human MEK1 at 10 uM in presence of 10 uM ATP relative to control; in short: as §2
# [20] = target: 3-phosphoinositide-dependent protein kinase 1 (Homo sapiens) (UniProt O15530); experiment: Residual activity at human PDK1 at 10 uM in presence of 10 uM ATP relative to control; in short: as §2
# [21] = target: Glycogen synthase kinase-3 alpha (Homo sapiens) (UniProt P49840); experiment: Residual activity at human GSK3alpha at 10 uM in presence of 10 uM ATP relative to control; in short: as §1
# [22] = target: Cyclin-dependent kinase 2/cyclin A (Homo sapiens) (UniProt P24941+P20248+P78396); experiment: Residual activity at human CDK2/CyclinA at 10 uM in presence of 10 uM ATP relative to control; assay type: protein-complex assay; in short: as §1
# [23] = target: Tyrosine-protein kinase Blk (Mus musculus) (UniProt P16277); experiment: Residual activity at mouse Blk at 10 uM in presence of 10 uM ATP relative to control; in short: as §2
# Chain of Tyrosine-protein kinase Blk (Mus musculus) (P16277 whole entry): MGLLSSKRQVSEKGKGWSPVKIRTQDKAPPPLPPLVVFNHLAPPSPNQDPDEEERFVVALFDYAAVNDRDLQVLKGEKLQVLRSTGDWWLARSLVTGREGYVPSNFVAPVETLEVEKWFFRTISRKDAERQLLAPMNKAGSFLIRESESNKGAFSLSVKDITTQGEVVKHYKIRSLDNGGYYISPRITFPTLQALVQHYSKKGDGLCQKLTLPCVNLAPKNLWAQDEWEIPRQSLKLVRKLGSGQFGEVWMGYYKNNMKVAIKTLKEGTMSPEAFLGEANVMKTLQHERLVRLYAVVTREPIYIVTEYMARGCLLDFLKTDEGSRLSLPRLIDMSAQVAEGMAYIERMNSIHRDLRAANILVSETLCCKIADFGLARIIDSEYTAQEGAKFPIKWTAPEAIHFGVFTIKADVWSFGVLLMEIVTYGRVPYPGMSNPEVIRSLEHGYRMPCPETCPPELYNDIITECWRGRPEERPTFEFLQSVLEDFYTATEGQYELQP
# Chain of RAC-alpha serine/threonine-protein kinase (Homo sapiens) (P31749 whole entry): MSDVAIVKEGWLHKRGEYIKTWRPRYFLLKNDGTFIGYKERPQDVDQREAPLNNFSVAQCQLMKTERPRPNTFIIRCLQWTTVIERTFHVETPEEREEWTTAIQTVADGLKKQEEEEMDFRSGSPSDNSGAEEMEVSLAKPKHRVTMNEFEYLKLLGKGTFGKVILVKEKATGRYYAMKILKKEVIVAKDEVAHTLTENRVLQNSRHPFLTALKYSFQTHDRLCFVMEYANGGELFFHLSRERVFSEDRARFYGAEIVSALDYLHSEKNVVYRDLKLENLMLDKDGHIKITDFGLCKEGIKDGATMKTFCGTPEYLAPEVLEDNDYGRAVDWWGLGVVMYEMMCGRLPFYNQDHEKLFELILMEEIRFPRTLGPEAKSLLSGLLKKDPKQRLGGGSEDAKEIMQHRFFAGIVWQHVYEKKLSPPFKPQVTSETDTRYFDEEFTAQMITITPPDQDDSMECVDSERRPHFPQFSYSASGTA
# Chain of Serine/threonine-protein kinase D2 (Homo sapiens) (Q9BZL6 whole entry): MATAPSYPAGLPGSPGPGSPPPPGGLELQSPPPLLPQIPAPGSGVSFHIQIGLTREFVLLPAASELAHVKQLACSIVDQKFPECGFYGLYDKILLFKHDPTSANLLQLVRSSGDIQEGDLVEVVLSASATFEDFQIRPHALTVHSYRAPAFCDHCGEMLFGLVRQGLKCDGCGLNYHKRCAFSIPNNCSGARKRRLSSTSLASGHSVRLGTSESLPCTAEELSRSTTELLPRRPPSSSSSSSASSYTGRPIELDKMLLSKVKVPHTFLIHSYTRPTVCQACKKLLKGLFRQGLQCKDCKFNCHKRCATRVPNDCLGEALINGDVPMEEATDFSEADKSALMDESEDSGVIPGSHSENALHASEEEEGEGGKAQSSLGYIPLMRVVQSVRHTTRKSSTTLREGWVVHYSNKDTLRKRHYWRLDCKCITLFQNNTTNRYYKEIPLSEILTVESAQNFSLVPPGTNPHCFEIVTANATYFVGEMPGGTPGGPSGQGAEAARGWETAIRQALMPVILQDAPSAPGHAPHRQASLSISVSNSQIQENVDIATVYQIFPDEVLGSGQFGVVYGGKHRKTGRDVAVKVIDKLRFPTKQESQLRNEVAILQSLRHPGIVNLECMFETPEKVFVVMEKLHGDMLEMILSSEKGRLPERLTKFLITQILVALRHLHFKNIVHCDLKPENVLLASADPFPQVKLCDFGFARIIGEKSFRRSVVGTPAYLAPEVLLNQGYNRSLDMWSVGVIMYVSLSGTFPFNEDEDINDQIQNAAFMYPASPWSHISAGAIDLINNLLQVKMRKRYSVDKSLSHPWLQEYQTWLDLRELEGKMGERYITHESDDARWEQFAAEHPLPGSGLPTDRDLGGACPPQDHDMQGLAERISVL
# Chain of Cyclin-dependent kinase 5/CDK5 activator 1 (Homo sapiens) (Q00535 whole entry): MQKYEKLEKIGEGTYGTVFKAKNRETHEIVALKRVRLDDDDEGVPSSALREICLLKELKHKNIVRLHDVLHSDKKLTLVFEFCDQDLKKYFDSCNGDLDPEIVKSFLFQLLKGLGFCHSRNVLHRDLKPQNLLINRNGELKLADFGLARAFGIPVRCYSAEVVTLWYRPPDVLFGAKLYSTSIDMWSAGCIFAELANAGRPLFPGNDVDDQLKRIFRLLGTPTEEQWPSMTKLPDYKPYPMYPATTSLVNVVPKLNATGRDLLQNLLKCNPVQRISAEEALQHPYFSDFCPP
# Chain of Cyclin-dependent kinase 5/CDK5 activator 1 (Homo sapiens) (Q15078 99-307 partner limits assumed): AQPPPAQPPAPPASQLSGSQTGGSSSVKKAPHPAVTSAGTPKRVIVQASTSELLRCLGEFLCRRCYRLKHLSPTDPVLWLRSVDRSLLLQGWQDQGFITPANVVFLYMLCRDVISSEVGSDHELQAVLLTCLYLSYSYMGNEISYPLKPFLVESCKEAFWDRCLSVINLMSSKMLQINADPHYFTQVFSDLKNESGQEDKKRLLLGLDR
# Chain of Tyrosine-protein kinase Lyn (Homo sapiens) (P07948 2-512 limits assumed): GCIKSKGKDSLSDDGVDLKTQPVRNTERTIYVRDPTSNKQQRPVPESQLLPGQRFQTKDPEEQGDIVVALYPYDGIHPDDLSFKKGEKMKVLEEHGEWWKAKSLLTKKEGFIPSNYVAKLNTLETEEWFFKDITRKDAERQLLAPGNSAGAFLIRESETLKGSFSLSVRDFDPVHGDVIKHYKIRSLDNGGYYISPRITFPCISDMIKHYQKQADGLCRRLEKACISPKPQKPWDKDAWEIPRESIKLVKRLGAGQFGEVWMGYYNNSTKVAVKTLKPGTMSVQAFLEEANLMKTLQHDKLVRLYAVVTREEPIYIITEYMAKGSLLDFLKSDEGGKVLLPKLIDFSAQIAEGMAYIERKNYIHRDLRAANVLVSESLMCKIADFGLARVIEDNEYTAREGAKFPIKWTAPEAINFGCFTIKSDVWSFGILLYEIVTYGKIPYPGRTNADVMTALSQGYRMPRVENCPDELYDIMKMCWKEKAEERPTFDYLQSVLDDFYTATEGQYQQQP
# Chain of Tyrosine-protein kinase Fyn (Homo sapiens) (P06241 2-537 limits assumed): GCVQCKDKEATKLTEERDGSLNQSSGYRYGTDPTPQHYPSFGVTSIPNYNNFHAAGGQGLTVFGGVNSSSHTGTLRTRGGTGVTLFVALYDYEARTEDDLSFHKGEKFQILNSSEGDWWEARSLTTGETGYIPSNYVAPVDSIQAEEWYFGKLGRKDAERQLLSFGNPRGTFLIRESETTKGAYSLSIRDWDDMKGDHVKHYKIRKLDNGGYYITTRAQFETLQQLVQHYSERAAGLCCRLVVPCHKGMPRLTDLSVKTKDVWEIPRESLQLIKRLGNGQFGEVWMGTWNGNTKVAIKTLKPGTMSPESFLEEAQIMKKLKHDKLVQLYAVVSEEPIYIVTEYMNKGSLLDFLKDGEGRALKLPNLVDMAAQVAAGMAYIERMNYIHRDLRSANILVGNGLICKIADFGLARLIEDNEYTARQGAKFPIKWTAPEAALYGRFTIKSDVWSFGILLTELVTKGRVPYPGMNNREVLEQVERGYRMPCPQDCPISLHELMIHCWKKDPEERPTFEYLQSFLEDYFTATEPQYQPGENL
# Chain of Phosphatidylinositol 4,5-bisphosphate 3-kinase catalytic subunit alpha isoform (P42336 whole entry, canonical isoform): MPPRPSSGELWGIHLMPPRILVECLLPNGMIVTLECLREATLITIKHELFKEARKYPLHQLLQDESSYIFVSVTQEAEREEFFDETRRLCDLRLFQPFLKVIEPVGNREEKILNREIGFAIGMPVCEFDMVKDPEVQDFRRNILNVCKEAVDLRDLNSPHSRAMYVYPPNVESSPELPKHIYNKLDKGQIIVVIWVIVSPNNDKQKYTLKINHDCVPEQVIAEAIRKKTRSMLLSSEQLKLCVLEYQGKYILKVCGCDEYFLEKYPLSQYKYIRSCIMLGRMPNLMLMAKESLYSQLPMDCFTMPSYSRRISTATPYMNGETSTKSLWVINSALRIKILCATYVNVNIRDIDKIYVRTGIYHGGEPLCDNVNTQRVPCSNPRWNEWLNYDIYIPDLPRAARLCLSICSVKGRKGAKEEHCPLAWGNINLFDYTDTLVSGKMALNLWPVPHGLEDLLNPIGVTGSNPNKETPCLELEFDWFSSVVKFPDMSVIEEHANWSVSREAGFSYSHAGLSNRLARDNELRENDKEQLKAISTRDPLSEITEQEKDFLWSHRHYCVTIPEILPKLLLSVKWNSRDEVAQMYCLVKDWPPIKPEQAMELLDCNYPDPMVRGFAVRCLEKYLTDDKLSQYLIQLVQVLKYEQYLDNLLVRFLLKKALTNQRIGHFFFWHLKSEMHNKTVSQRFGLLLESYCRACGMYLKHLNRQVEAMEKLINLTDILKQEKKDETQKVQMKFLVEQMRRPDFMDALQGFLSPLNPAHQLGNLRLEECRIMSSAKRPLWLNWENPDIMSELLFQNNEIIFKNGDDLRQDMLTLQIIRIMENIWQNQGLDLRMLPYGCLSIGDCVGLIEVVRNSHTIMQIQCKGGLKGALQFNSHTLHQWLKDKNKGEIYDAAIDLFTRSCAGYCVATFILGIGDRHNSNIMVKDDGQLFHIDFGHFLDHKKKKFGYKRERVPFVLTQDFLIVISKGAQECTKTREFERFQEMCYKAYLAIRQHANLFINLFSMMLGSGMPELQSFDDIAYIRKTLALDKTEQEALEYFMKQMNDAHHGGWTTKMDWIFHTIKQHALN
# Chain of Mitogen-activated protein kinase 13 (Homo sapiens) (O15264 whole entry): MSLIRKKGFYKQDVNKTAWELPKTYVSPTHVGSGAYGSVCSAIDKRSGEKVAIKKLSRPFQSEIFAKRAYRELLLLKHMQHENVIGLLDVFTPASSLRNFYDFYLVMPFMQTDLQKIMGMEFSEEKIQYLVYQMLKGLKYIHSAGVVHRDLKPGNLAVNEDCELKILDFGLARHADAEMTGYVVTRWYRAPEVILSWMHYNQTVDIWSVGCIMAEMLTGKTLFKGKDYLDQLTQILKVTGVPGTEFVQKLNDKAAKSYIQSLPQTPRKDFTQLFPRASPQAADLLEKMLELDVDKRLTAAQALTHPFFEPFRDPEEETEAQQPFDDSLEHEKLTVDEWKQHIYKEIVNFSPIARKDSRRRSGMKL
smiles,measurement,setting,value
O=C1NC(=O)/C(=C/c2ccc(-c3ccc(F)cc3O)o2)S1,Activity,[1],91%
same,Activity,Mus musculus,35%
same,Activity,[2],84%
same,Activity,[3],104%
same,IC50,[4],940 nM
same,Activity,[5],93%
same,Activity,[6],109%
same,Activity,[7],101%
same,Activity,[8],91%
same,Activity,[9],90%
same,Activity,[10],84%
same,Cmax,[11],309 ng/mL
same,Activity,[12],97%
same,Activity,[13],80%
same,Activity,[14],98%
same,Activity,[15],93%
same,IC50,THP-1,53 µM
same,metabolised at 1 h,[16],10%
same,Activity,[17],103%
same,T1/2,Rattus norvegicus,39 min
same,Activity,[18],83%
same,Activity,[19],96%
same,Activity,[20],104%
same,Activity,[21],66%
same,Activity,[22],84%
same,Activity,[23],70%
